# Activity calls are given as the source filed them. The rule behind the calls is not given here.
# How the values were obtained:
# [1] = molecular target: Cruzipain (Trypanosoma cruzi) (UniProt P25779); assay: Inhibition of Trypanosoma cruzi Tulahuen 2 cruzipain at 100 uM
# In short: (§1)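 Cruzipain purified from Tulahuen 2 epimastigotes by ConA-Sepharose affinity chromatography. Assayed in 50 mM Tris-acetate pH 8.0 with 0.3 mM Bz-Pro-Phe-Arg-pNA and 10 mM β-mercaptoethanol, A410 followed at 30 °C. Inhibitors added in DMSO, controls with matching DMSO, E-64 as reference. Tested at 10-100 µM; means of at least two measurements.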
# [2] = molecular target: T1, Cruzipain (Trypanosoma cruzi, UniProt P25779); assay: Inhibition of Trypanosoma cruzi Tulahuen 2 cruzipain; in short: as §1
# [3] = molecular target: T1, Cruzipain; assay: Binding affinity to Trypanosoma cruzi Tulahuen 2 cruzipain
# [4] = molecular target: Trypanothione reductase (Trypanosoma cruzi) (UniProt P28593); assay: Inhibition of Trypanosoma cruzi trypanothione reductase assessed as volume activity per minute at 100 uM
# [5] = molecular target: Trypanothione reductase (Trypanosoma cruzi) (UniProt P28593); assay: Inhibition of Trypanosoma cruzi trypanothione reductase assessed as volume activity per min at 100 uM in presence of NADPH
# In short: (§2)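 Time-dependent inactivation: 170 mU recombinant TR incubated at 25 °C in 40 mM HEPES, 1 mM EDTA, pH 7.5 with 100 µM inhibitor, with or without 160 µM NADPH, for 0-24 h. Aliquots diluted 200-fold and residual activity measured in the standard NADPH/TS2 assay at 340 nm. Controls: TR plus NADPH with DMSO, and TR plus inhibitor.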
# [6] = molecular target: Trypanothione reductase (Trypanosoma cruzi) (UniProt P28593); assay: Inhibition of Trypanosoma cruzi trypanothione reductase assessed as volume activity per min at 100 uM after 1 hr; in short: as §2
# [7] = molecular target: Trypanothione reductase (Trypanosoma cruzi) (UniProt P28593); assay: Inhibition of Trypanosoma cruzi trypanothione reductase assessed as volume activity per min at 100 uM in presence of NADPH after 1 hr; in short: as §2
# [8] = tested on: Trypanosoma cruzi; assay: Antitrypanosomal activity against Trypanosoma cruzi Tulahuen 2; assay type: functional, organism-based
# In short: (§3)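 Epimastigotes from 5-day stationary culture inoculated at 1 × 10^6 cells/mL into medium with compound added from DMSO stock (final DMSO ≤0.4%; control 0.4% DMSO, no compound). Growth followed by A600; % inhibition from day 0 and day 5 absorbance versus control. IC50 = concentration reducing the day-5 absorbance ratio to 50%. Single-dose screen at 25 µM. Means of three experiments.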
# [9] = tested on: Trypanosoma cruzi; assay: Antitrypanosomal activity against Trypanosoma cruzi CL Brener; assay type: functional, organism-based; in short: as §3
# [10] = tested on: Trypanosoma cruzi; assay: Antitrypanosomal activity against Trypanosoma cruzi Y; assay type: functional, organism-based; in short: as §3
# [11] = tested on: THP-1; assay: Cytotoxicity against human THP1 cells after 48 hrs; assay type: cell-based; conditions: THP-1, 48 h
# In short: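 THP-1 human macrophages in RPMI 1640 with 20% heat-inactivated FCS, left to attach 48 h at 37 °C, 5% CO2. Exposed to compounds at 25-1000 µM for 48 h, washed, then MTT 0.4 mg/mL for 3 h. Formazan dissolved in DMSO and read at OD595; % cytotoxicity corrected for compound-in-medium blanks. Triplicates per concentration, six growth controls; mean of two experiments.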
# [12] = Selectivity index, ratio of IC50 for human THP1 cells to IC50 for Trypanosoma cruzi Tulahuen 2; assay type: functional, THP-1
# [13] = Selectivity index, ratio of IC50 for human THP1 cells to IC50 for Trypanosoma cruzi CL Brener; assay type: functional, THP-1
# [14] = Selectivity index, ratio of IC50 for human THP1 cells to IC50 for Trypanosoma cruzi Y; assay type: functional, THP-1
# [15] = tested on: Trypanosoma cruzi; assay: Effect on oxygen uptake in Trypanosoma cruzi Tulahuen 2 at 200 uM; assay type: functional, organism-based
# In short: (§4)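 Tulahuen 2 epimastigotes grown 5 days, washed, resuspended in phosphate-saline buffer pH 7.4 with 5.5 mM glucose at 0.2 mg protein/mL (40 × 10^6 parasites/mL). O2 consumption measured by Clark electrode at 28 °C, compound 200 µM final in DMSO; control with 0.1% DMSO. Cyanide-insensitive respiration measured after 20 mM KCN.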
# [16] = tested on: Trypanosoma cruzi; assay: Effect on oxygen uptake in Trypanosoma cruzi Tulahuen 2 assessed as increase in oxygen consumption at 200 uM; assay type: functional, organism-based; in short: as §4
# [17] = molecular target: Cruzipain (Trypanosoma cruzi) (UniProt P25779); assay: Inhibition of Trypanosoma cruzi Tulahuen 2 cruzipain at 10 uM; in short: as §1
# [18] = molecular target: Cruzipain (Trypanosoma cruzi) (UniProt P25779); assay: Inhibition of Trypanosoma cruzi Tulahuen 2 cruzipain at 20 uM; in short: as §1
# [19] = molecular target: Cruzipain (Trypanosoma cruzi) (UniProt P25779); assay: Inhibition of Trypanosoma cruzi Tulahuen 2 cruzipain at 50 uM; in short: as §1
# [20] = molecular target: Trypanothione reductase (Trypanosoma cruzi) (UniProt P28593); assay: Inhibition of Trypanosoma cruzi trypanothione reductase assessed as volume activity per min at 100 uM in presence of NADPH after 4 hrs; in short: as §2
# [21] = tested on: Mus musculus; assay: Toxicity in Trypanosoma cruzi Tulahuen 2 infected Swiss mouse model of Chagas disease at 60 mg/kg, po; conditions: in vivo
# [22] = tested on: Trypanosoma cruzi; assay: Antitrypanosomal activity against Trypanosoma cruzi Tulahuen 2 infected Swiss mouse model of Chagas disease at 60 mg/kg, po after 41 days post infection
# [23] = tested on: Trypanosoma cruzi; assay: Antitrypanosomal activity against Trypanosoma cruzi Tulahuen 2 infected Swiss mouse model of Chagas disease at 60 mg/kg, po after 35 days post infection
# [24] = molecular target: Trypanothione reductase (Trypanosoma cruzi) (UniProt P28593); assay: Inhibition of Trypanosoma cruzi trypanothione reductase assessed as volume activity per min at 100 uM after 24 hrs; in short: as §2
# [25] = molecular target: Trypanothione reductase (Trypanosoma cruzi) (UniProt P28593); assay: Inhibition of Trypanosoma cruzi trypanothione reductase assessed as volume activity per min at 100 uM in presence of NADPH after 24 hrs; in short: as §2
# [26] = molecular target: Trypanothione reductase (Trypanosoma cruzi) (UniProt P28593); assay: Inhibition of Trypanosoma cruzi trypanothione reductase assessed as volume activity per min at 100 uM after 3 hrs; in short: as §2
# [27] = molecular target: Trypanothione reductase (Trypanosoma cruzi) (UniProt P28593); assay: Inhibition of Trypanosoma cruzi trypanothione reductase at 100 uM
# [28] = molecular target: Trypanothione reductase (Trypanosoma cruzi) (UniProt P28593); assay: Inhibition of Trypanosoma cruzi trypanothione reductase assessed as volume activity per min at 100 uM after 4 hrs; in short: as §2
# [29] = molecular target: Cruzipain (Trypanosoma cruzi) (UniProt P25779); assay: Inhibition of Trypanosoma cruzi Tulahuen 2 cruzipain at 25 uM; in short: as §1
# Sequence of Cruzipain (Trypanosoma cruzi) (P25779 123-467 limits assumed): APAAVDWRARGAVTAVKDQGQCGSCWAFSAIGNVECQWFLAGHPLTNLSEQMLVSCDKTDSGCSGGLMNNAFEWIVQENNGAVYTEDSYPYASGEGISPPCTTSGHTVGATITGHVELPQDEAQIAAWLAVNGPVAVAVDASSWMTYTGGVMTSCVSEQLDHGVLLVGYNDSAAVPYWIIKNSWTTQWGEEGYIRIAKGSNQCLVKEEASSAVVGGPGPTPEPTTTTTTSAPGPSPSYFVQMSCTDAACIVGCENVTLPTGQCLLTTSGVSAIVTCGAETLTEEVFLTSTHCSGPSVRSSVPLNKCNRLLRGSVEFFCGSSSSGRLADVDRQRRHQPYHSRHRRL
# T1 sequence (P25779 whole entry): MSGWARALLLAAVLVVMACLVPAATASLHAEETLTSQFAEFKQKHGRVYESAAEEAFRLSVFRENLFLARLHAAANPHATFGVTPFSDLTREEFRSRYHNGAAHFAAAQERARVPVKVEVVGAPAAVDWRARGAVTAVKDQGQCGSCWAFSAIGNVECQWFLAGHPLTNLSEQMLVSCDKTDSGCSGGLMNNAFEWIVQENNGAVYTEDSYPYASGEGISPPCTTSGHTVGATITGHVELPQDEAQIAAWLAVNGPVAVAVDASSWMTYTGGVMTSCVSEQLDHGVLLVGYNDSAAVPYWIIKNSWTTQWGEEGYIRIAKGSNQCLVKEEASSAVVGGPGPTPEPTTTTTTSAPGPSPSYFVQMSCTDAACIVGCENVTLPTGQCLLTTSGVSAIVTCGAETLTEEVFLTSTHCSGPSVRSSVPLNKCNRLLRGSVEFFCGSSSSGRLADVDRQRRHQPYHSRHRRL
# Sequence of Trypanothione reductase (Trypanosoma cruzi) (P28593 whole entry, looked up): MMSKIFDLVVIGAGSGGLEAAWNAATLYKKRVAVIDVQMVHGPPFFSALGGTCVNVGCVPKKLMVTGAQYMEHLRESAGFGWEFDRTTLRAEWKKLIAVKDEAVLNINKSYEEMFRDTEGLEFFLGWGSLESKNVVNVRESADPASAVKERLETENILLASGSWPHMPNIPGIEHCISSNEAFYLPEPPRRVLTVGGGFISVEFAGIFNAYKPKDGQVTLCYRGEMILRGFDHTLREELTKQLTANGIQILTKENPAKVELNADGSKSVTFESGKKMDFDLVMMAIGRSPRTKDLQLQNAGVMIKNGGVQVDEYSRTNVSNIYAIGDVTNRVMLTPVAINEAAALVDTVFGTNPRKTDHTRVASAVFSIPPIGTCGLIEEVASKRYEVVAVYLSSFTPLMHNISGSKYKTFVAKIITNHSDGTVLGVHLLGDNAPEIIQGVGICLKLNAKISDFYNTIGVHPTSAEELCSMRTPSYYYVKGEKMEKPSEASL
SMILES,inhibition [1] [%],IC50 [8] [µM],IC50 [9] [µM],IC50 [10] [µM],IC50 [11] [µM],Ratio IC50 [12],Ratio IC50 [13],Ratio IC50 [14],inhibition [17] [%],inhibition [18] [%],inhibition [19] [%],Activity [21],Activity [22],Activity [23],further results
O=S(=O)(/C=C\c1ccc2c(c1)no[n+]2[O-])c1ccccc1,19,1.1,6.1,2.1,109,99.1,17.9,51.9,2,3,24,Non-toxic,Active,Active,IC50 [2]: > 50 µM; Kd [3]: 1100 µM; deltaA [4]: 0.104; deltaA [5]: 0.097; deltaA [6]: 0.102; deltaA [7]: 0.084; Activity [15]: inactive; Activity [16]: inactive; deltaA [20]: 0.088
[O-][n+]1onc2cc(/C=C\c3ccccc3)ccc21,44,7,15.7,9,62.6,8.9,4,7,19,11,20,,,,
C=CS(=O)(=O)Cc1ccc2c(c1)no[n+]2[O-],,14.6,9.1,12.3,274,18.8,30.1,22.3,,,,,,,
CC1CS(=O)(=O)CCN1/N=C/c1ccc([N+](=O)[O-])o1 (stereo not drawn) [NIFURTIMOX],,7.7,8.5,6.5,,,,,,,,,,,
CC(=O)N1CCN(c2ccc(OCC3COC(Cn4ccnc4)(c4ccc(Cl)cc4Cl)O3)cc2)CC1 (stereo not drawn) [KETOCONAZOLE],,10,5,9.8,44,4.4,8.8,4.5,,,,,,,
O=S(=O)(CCO)Cc1ccc2c(c1)no[n+]2[O-],,> 25,,,300,<12,,,,,,,,,
[O-][n+]1onc2cc(/C=C\Sc3ccccc3)ccc21,,3.8,3.5,10,,,,,,,,Non-toxic,Active,Active,
[O-][n+]1onc2cc(/C=C\[S+]([O-])c3ccccc3)ccc21 (stereo not drawn),3,0.7,5,1.5,105,150,21,70,0,23,8,Non-toxic,Active,Active,deltaA [4]: 0.101; deltaA [5]: 0.107; deltaA [6]: 0.107; deltaA [7]: 0.107; deltaA [24]: 0.108; deltaA [25]: 0.081; deltaA [26]: 0.09
CN(C/C=C/C#CC(C)(C)C)Cc1cccc2ccccc12 [TERBINAFINE],,17.1,42,44.7,329,19.3,7.8,7.4,,,,,,,
[O-][n+]1onc2cc(/C=C/c3ccccc3)ccc21,22,10.8,7.5,6.2,110,10.2,14.7,17.7,12,0,43,,,,
[O-][n+]1onc2cc(/C=C/[S+]([O-])c3ccccc3)ccc21 (stereo not drawn),12,2.6,15.1,8.8,124,47.7,8.2,14.1,2,0,24,Non-toxic,Active,Active,inhibition [27]: 13%; deltaA [4]: 0.104; deltaA [5]: 0.103; deltaA [6]: 0.086; deltaA [7]: 0.105; deltaA [28]: 0.091; deltaA [20]: 0.105
CC(C)C[C@H](NC(=O)[C@H]1O[C@@H]1C(=O)O)C(=O)NCCCCN=C(N)N,,,,,,,,,100,,,,,,
O=C(Cn1ccnc1[N+](=O)[O-])NCc1ccccc1 [BENZNIDAZOLE],,7.4,4.5,3.8,,,,,,,,Non-toxic,,,
O=S(=O)(/C=C/c1ccc2c(c1)no[n+]2[O-])c1ccccc1,0,1.6,7.6,5,409,255.6,53.8,81.8,0,0,35,Non-toxic,Active,Active,IC50 [2]: > 50 µM; Kd [3]: 500 µM; deltaA [4]: 0.102; deltaA [5]: 0.101; deltaA [6]: 0.11; deltaA [7]: 0.099; Activity [15]: inactive; Activity [16]: inactive; deltaA [28]: 0.106; deltaA [20]: 0.098
[O-][n+]1onc2cc(/C=C/Sc3ccccc3)ccc21,,2.6,4.7,7.6,,,,,0,,25,Non-toxic,Active,Active,inhibition [29]: 15%
